Results reported in paper PMC9278990 (Nature structural & molecular biology, 2021).
“Also recorded” adds a separate entry of the source. No end group written: not given here.

Key:
FLCN–LDHA complex = test: FLCN-LDHA complex disruption in HEK293; format: cell-based, human; settings: HEK293, exogenous addition, 6 h; n=3
How it was run: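 HEK293 cells were given exogenous lactate or pyruvate for 6 h. Lysates underwent anti-FLCN IP (antibody 1 h, then protein G agarose 2 h, 4 °C), four washes in lysis buffer, Laemmli elution and immunoblotting alongside whole-cell extracts. Three independent experiments.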

LDHA [1] = test: Fluorescence polarization anisotropy binding to LDHA; parameters: species or system human; settings: rhodamine B-labeled peptide, pH 7.2, 30 min on ice, n = 3
pTyr10-LDHA = test: LDHA activity; format: cell-based, human; settings: rhodamine B-labeled peptides, pTyr10-LDHA normalized to NT; n=3
How it was run: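 HEK293 cells were treated with 1 μM rhodamine B-labeled peptides for 2 h. Whole-cell lysates were immunoblotted for pTyr10-LDHA, and band density was expressed as fold change versus untreated cells. n = 3.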

LDHA [2] = test: LDHA kinetics and inhibition assay; format: biochemical, human; settings: n = 3; for potency as compared to LDHA inhibitor FX11: 2 nM FLCN or 100 nM FLCN-10 versus 60 μM FX11, pH 7.0, 2 mM pyruvate; for mode of LDHA inhibition: 50 mM Tris-HCl pH 7.0, 2 mM pyruvate, varied NADH, 2 nM FLCN or 100 nM FLCN-10
How it was run: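 Reactions contained 50 mM Tris-HCl pH 7.0, 2 mM pyruvate and varied NADH, with test protein (2 nM), test peptide (100 nM) or reference inhibitor FX11 (60 μM). Triplicates, ≥2 independent assays. IC50 came from curve fitting; Ki came from Lineweaver–Burk analysis and IC50-to-Ki conversion.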

dimeric LDHA = test: LDHA activity, predominantly dimeric LDHA; format: biochemical, human; settings: LDHA 10 ng/μl (predominantly dimeric), increasing amounts of FLCN protein or FLCN-10; n=3
[3] = tested on: LDHA/LDHB chimeric constructs; test: Co-IP of FLCN with LDHA/LDHB chimeric constructs; format: binding, human; settings: HEK293, co-IP
UOK257 cells = test: Extracellular acidification rate; format: cell-based, human; settings: n = 8
How it was run: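 UOK257 cells were transfected at 50% confluency in 100-mm dishes (24 h), or left untransfected for peptide treatment. Cells were seeded at 1 × 10^5 per well 24 h before assay and treated immediately before measurement (peptide, 2 h). ECAR was read by Seahorse XF glycolytic stress test. Transfection n = 8, peptide n = 4 independent samples.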

LDHB = test: Co-immunoprecipitation of FLCN with LDHB; format: binding, human; settings: HEK293 cells, LDHB-FLAG IP; HAP1 cells
How it was run: (§1)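 Lysates came from transfected HEK293 cells (24 h post-transfection) or, for endogenous FLCN IP, from LDHA or LDHB knockout HAP1 cells. Capture used anti-FLAG or anti-HA agarose (2 h, 4 °C) or anti-LDHA/anti-FLCN antibody (1 h) followed by protein G agarose (2 h, 4 °C). Beads were washed four times in NP40 lysis buffer, eluted in Laemmli buffer and immunoblotted.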

LDHA [4] = test: Cibacron Blue-agarose pulldown of LDHA; format: binding, human; settings: HEK293 cells overexpressing FLCN; Cibacron blue agarose 1 h at 4 °C; n=3
How it was run: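 Lysates of HEK293 cells expressing empty vector or FLCN-FLAG were incubated with Cibacron Blue agarose for 1 h at 4 °C. LDHA was immunoblotted and the pulldown:input ratio was normalized to vector.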

ccRCC cells = test: Apoptosis in ccRCC cells on FLCN overexpression; format: cell-based, human; settings: 786-O, Caki-1 and Caki-2, FLAG-tagged FLCN, immunoblot
LDH = settings: UOK257 lysates, 2 μg plasmid; n = 3
LDHA [5] = test: Native PAGE of LDHA oligomers; parameters: species or system human
How it was run: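 HEK293 cells were transiently transfected with pcDNA3 constructs (TransIT-2020) for 24 h and lysed. Lysates were mixed with non-denaturing loading buffer (250 mM Tris-HCl pH 6.8, 30% glycerol, 0.05% bromophenol blue; 5× stock) for 5 min at room temperature. Samples were resolved on Tris-HCl gels in native running buffer (25 mM Tris, 192 mM glycine).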

LDHA [6] = test: Co-immunoprecipitation of FLCN with LDHA; format: binding, human; settings: expressed in HEK293 cells, FLAG IP, immunoblot
How it was run: as §1

[7] = overexpression of FLCN in HEK293, native PAGE

For `CC(O)C(=O)O` (centres unmarked) [lactate], the “effect on FLCN–LDHA complex” value (FLCN–LDHA complex) was “much milder effect on dissociation of LDHA from FLCN”.

`CC(=O)C(=O)O` [pyruvate] was tested, and the “effect on FLCN–LDHA complex” value (FLCN–LDHA complex) was “disruption of the FLCN–LDHA complex”.

In the case of “FLCN-1: peptide derived from aa 220–230 of FLCN (QRMNTAFTPFL; also: rhodamine B label (position not given here))”, the “binding to LDHA (in words)” value (LDHA [1]) was “bound tightly to LDHA” and the “LDHA activity in HEK293 cells” value (pTyr10-LDHA) was “effectively reduced LDHA activity”.

For “FLCN-10: decapeptide derived from the FLCN loop region; aa 219–228 (AQRMNTAFTP; also: rhodamine B label (position not given here))”, the “potency as compared to LDHA inhibitor FX11” value (LDHA [2]) was “greatly improved potency”, the “mode of LDHA inhibition” value (LDHA [2]) was “uncompetitively inhibits LDHA” and the “binding to LDHA (in words)” value (LDHA [1]) was “greatly enhanced binding”. For the same molecule, the “inhibition of dimeric LDHA” value (dimeric LDHA) was “effectively inhibit dimeric”.

In the case of folliculin [FLCN], the “binding to LDHA with both domains (NC) replaced by LDHB” value ([3]; NC chimeric construct) was “completely abrogated FLCN interaction”, the “binding to LDHA with LDHB N domain or C domain individually” value ([3]; chimeric constructs (first 22 / last 38 amino acids swapped)) was “preserved binding” and the “potency as compared to LDHA inhibitor FX11” value (LDHA [2]) was “greatly improved potency”. The “mode of LDHA inhibition” value (LDHA [2]) was “uncompetitively inhibits LDHA; also recorded: uncompetitive inhibitor of LDHA”, the “ECAR, transfection of 2 μg plasmid” value (UOK257 cells; UOK257, 2 μg transfection) was “little effect” and the “ECAR, transfection of 8 μg plasmid” value (UOK257 cells; UOK257, 8 μg transfection) was “reduced ECAR to a similar level as the FLCN-replaced control cell line”. For the same molecule, the “binding to LDHB (co-IP)” value (LDHB) was “no interaction with LDHB was detected”, the “LDHA binding to Cib-agarose” value (LDHA [4]) was “greatly diminished” and the “apoptosis in ccRCC on overexpression” value (ccRCC cells) was “induced apoptosis in ccRCC cells”. The “LDH activity after transfection of 2 μg” value (LDH) was ~ 77%, the “preference for LDHA oligomeric state” value (LDHA [5]; dimer compared to tetramer) was “prefers binding to the less active LDHA dimer” and the “effect on large oligomeric complexes of LDHA” value (LDHA [5]; [7]) was “decrease in large oligomeric complexes of LDHA”. The “formation of dimeric LDHA species (70 kDa)” value (LDHA [5]; [7]) was “induces formation of a dimeric LDHA species”, the “binding to LDHA (co-IP)” value (LDHA [6]) was “specifically bound to LDHA” and the “inhibition of dimeric LDHA” value (dimeric LDHA) was “effectively inhibit dimeric”.
